In article PMC2233693 (The Journal of General Physiology, 2000):
Residue numbers refer to the chain shown, from its start. Blank lines part the entries; values can stand above or below the compound they belong to.

Tests used:
Experiment in all cases: Blockage of macroscopic current by external Ca2+ or Mg2+, outside-out patches
Assay type in all cases: biochemical
Settings in all cases: for Ki: mean ± SD
[1] = target: T1, E340G mutant bovine olfactory CNG channel (Bos taurus, UniProt Q03041, E340G)
T1 sequence (Q03041 1-663 E340G): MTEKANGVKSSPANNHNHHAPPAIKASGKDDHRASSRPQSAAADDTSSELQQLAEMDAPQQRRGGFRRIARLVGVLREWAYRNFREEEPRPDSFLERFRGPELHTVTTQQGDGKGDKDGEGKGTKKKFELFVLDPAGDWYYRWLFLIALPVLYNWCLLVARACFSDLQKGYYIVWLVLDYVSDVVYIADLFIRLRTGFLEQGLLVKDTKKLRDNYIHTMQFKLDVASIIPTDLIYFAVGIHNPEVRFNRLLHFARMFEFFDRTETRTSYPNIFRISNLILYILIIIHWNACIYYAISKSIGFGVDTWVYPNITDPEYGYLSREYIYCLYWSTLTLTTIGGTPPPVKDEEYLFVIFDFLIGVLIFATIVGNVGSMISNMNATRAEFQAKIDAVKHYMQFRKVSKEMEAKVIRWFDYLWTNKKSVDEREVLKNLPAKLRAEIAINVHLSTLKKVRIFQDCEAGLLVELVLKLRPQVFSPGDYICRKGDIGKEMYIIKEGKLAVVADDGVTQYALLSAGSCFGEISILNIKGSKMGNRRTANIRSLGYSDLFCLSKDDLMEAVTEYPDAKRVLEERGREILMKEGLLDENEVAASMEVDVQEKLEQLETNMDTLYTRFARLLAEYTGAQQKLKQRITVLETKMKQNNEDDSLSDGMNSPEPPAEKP
In short: (§1)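 Xenopus oocytes injected with wild-type or mutant channel mRNA; outside-out patches with 100 μM cGMP in the pipette. Bath: 110 mM NaCl, 2 mM EDTA, 10 mM HEPES, pH 7.4, plus Ca2+ (NTA-buffered) or Mg2+ (EDTA-buffered); unbuffered above 0.1 mM. Five 1-s ramps (−80 to +80 mV) averaged, leak subtracted. Current normalised to divalent-free current at the same voltage, Hill-fitted per patch; Ki and n given as mean ± SD.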

[2] = target: T2, E340D mutant bovine olfactory CNG channel (Bos taurus, UniProt Q03041, E340D)
T2 sequence (Q03041 1-663 E340D): T1 sequence (Q03041 1-663 E340G) with G340D
In short: as §1

[3] = target: T3, wild-type bovine olfactory CNG channel (α3 subunit) (Bos taurus, UniProt Q03041)
T3 sequence (Q03041 1-663): T1 sequence (Q03041 1-663 E340G) with G340E
In short: as §1

n, Hill coefficient of blockage ([1]; external Ca2+, +80 mV): 0.6 ± 0.2 | Ki ([1]; external Ca2+, +80 mV): 26000 ± 9800 µM | n, Hill coefficient of blockage ([1]; external Ca2+, −80 mV): 0.4 ± 0.1 | Ki ([1]; external Ca2+, −80 mV): 6300 ± 2500 µM | n, Hill coefficient of blockage ([2]; external Ca2+, +80 mV): 1.3 ± 0.5 | Ki ([2]; external Ca2+, +80 mV): 18 ± 10 µM | n, Hill coefficient of blockage ([2]; external Ca2+, −80 mV): 1.2 ± 0.5 | Ki ([2]; external Ca2+, −80 mV): 47 ± 7 µM | n, Hill coefficient of blockage ([3]; external Ca2+, +80 mV): 0.9 ± 0.1 | Ki ([3]; external Ca2+, +80 mV): 383 ± 145 µM | n, Hill coefficient of blockage ([3]; external Ca2+, −80 mV): 1.3 ± 0.4 | Ki ([3]; external Ca2+, −80 mV): 47 ± 21 µM
Compound: [Ca+2] [Ca^2+]

n, Hill coefficient of blockage ([1]; external Mg2+, +80 mV): 0.8 ± 0.2 | Ki ([1]; external Mg2+, +80 mV): 9500 ± 3900 µM | n, Hill coefficient of blockage ([1]; external Mg2+, −80 mV): 0.7 ± 0.1 | Ki ([1]; external Mg2+, −80 mV): 1100 ± 300 µM | n, Hill coefficient of blockage ([2]; external Mg2+, +80 mV): 0.9 ± 0.2 | Ki ([2]; external Mg2+, +80 mV): 155 ± 56 µM | n, Hill coefficient of blockage ([2]; external Mg2+, −80 mV): 0.7 ± 0.2 | Ki ([2]; external Mg2+, −80 mV): 53 ± 17 µM | n, Hill coefficient of blockage ([3]; external Mg2+, +80 mV): 1.0 ± 0.1 | Ki ([3]; external Mg2+, +80 mV): 920 ± 640 µM | n, Hill coefficient of blockage ([3]; external Mg2+, −80 mV): 1.2 ± 0.2 | Ki ([3]; external Mg2+, −80 mV): 70 ± 34 µM
Compound: [Mg+2] [Mg^2+]
